Here are results for four compounds from ChEMBL document CHEMBL1125135, “Synthesis and central nervous system actions of thyrotropin-releasing hormone analogues containing a dihydroorotic acid moiety” (J Med Chem, 1990).

Calls of active or inactive are those of the source. The calls are words filed in the database; no cut-off is given here.

The test system of series [1] is Mus musculus. The series can be described thus: Evaluated for the effect on spontaneous locomotor activity in mice by intraperitoneal (ip) administration relative to TRH.
For series [2], the system named is Mus musculus. The series can be described thus: Toxicity and mortality indicates the number of dead animals / number of animals used at dose of 500 mg/kg by administering intravenously (iv) in 3 mice. It is filed as organism-based. Also noted: dose 500 mg/kg, route intravenous. Particulars: in vivo. In short, it runs like this: (§1)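 Acute toxicity in male Std/ddY mice (26-28 g), three to 10 per group. Compound dissolved in physiological saline and given as a single iv dose of 500 mg/kg. Animals observed for 1 week at 23-24 °C. Mortality recorded as dead/used.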

Series [3] relates to Mus musculus. Put plainly: Effect on reserpine-induced hypothermia (antagonist activity) in mice by intraperitoneal (ip) administration relative to TRH; Nonactive. In kind it is functional. In short, it runs like this:
(§2)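 Mouse CNS assay run by the method of an earlier report. Potency ratio to TRH derived from dose-response data by parallel line assay.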

The test system of series [4] is Mus musculus. The series can be described thus: Effect on pentobarbitol anesthesia (antagonist activity) in mice by intravenous (iv) administration relative to TRH. In kind it is functional. In short, it runs like this:
as §2

The subject of series [5] is Mus musculus. Put plainly: Toxicity and mortality indicates the number of dead animals / number of animals used at the compound dose of 500 mg/kg by administering intravenously (iv) in 3 mice. It is filed as functional. In short, it runs like this: as §1
In series [6] the test system is Mus musculus. The series can be described thus: (§3) Effect on reserpine-induced hypothermia (antagonist activity) in mice by intraperitoneal (ip) administration relative to TRH. In kind it is functional. In short, it runs like this:
as §2

Series [7] relates to Mus musculus. The series can be described thus: Effect on pentobarbitol anesthesia (antagonist activity) in mice by intravenous (iv) administration relative to TRHC; Not active. In kind it is functional, organism-based. Summed up: (§4)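 Mouse CNS tests followed methods from the authors' earlier paper. The potency ratio versus TRH comes from dose-response data for the test compound and TRH using the parallel line assay method.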

The test system of series [8] is Mus musculus. The description is as §3. In kind it is functional, organism-based. In short, it runs like this: as §4
Series [9] has as its system Mus musculus. The series can be described thus: Evaluated for the effect on spontaneous locomotor activity in mice by intraperitoneal (ip) administration relative to TRHV; Not active.
For series [10], the system named is Mus musculus. Put plainly: Toxicity and mortality indicates the number of dead animals / number of animals used at the compound dose of 500 mg/kg by administering intravenously (iv) in mice. In kind it is organism-based. Details: dose 500 mg/kg, route intravenous. Particulars: in vivo. In short, it runs like this:
as §1

As for `CNC(=O)[C@H]1CCCN1C(=O)[C@@H](Cc1c[nH]cn1)NC(=O)[C@@H]1CC(=O)N(C)C(=O)N1`, the Activity was 0.4 with Mus musculus [1], 0.9 in the series with Mus musculus [3] and 0.6 in the series with Mus musculus [4]. In the series with Mus musculus [2], the Mortality is 0.
In turn, `CN1C(=O)C[C@@H](C(=O)N[C@@H](Cc2c[nH]cn2)C(=O)N2CCC[C@H]2C(N)=O)NC1=O` returned a Mortality with Mus musculus [5] of 0. The Activity in the series with Mus musculus [1] amounted to 60.6; in the series on Mus musculus [6], 89.4; with Mus musculus [4], 28.1.
Consider `CN1C(=O)C[C@@H](C(=O)N[C@H](Cc2c[nH]cn2)C(=O)N2CCC[C@@H]2C(=O)OCc2ccccc2)NC1=O.Cl`, for which the result in the series on Mus musculus [7], in the series on Mus musculus [8] and in the series on Mus musculus [9] was inactive. Also, in the series with Mus musculus [2], the Mortality is 3.
As for `CC(=O)O.CCCCCCCCCCCCCCCCCCN1C(=O)C[C@@H](C(=O)N[C@@H](Cc2c[nH]cn2)C(=O)N2CCC[C@H]2C(N)=O)NC1=O`, in the series on Mus musculus [10], the Mortality was 1.
